ChEMBL document CHEMBL1155974, “The nucleoside analogue D-carba T blocks HIV-1 reverse transcription” (J Med Chem, 2009)
Blank lines part the entries; values can stand above or below the molecule they belong to. Activity calls are given as the source filed them. The rule behind the calls is not given here.

Tests used:
[1] = target: Human immunodeficiency virus type 1 reverse transcriptase (Human immunodeficiency virus 1) (UniProt Q72547); assay: Inhibition of HIV1 reverse transcriptase-mediated viral DNA synthesis at 10 uM by PAGE
[2] = test system: TZM; assay: Cytotoxicity against human TZM cells up to 10 uM after 48 hrs by XTT assay
[3] = Cytotoxicity against human GHOST cells up to 10 uM after 48 hrs by XTT assay
[4] = Cytotoxicity against human Hut/CCR5 cells up to 10 uM after 48 hrs by XTT assay; settings: hut/ccr5, 48 h
[5] = Inhibition of HIV1 reverse transcriptase M41L/D67N/K70R/T215Y/K219Q mutant-mediated viral DNA synthesis in human HOS cells assessed as luciferase activity treated 3 hrs before infection measured after 48 hrs by luminescence assay; format: cell-based; settings: Human immunodeficiency virus 1, HOS
How it was run: (§1)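 Single-cycle infection with a VSV-G-pseudotyped, Env-deleted HIV-1 luciferase vector carrying wt or NRTI-resistant RT, made by calcium phosphate transfection of 293 cells, harvested at 48 h and diluted 1:5. HOS or HSV-TK-expressing HOS 313 cells were seeded at 4000/well, pretreated with compound for 3 h, then infected for 48 h. Luciferase was normalized to untreated infection of the same RT variant. IC50 came from a four-parameter sigmoidal fit.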

[6] = Inhibition of HIV1 reverse transcriptase SSGR/T215Y mutant-mediated viral DNA synthesis in human HOS cells assessed as luciferase activity treated 3 hrs before infection measured after 48 hrs by luminescence assay; format: cell-based; settings: Human immunodeficiency virus 1, HOS; how it was run: as §1
[7] = target: Human immunodeficiency virus type 1 reverse transcriptase (Human immunodeficiency virus 1) (UniProt Q72547); assay: Inhibition of HIV1 reverse transcriptase-mediated viral DNA synthesis at 5 uM using TA template by PAGE in presence of thymidine triphosphate
How it was run: (§2)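 Competition primer-extension: labeled primer on DNA or RNA template of identical sequence (RNA reactions supplemented with RNase inhibitor), HIV-1 RT (1.0 µg), 10.0 µM each dATP/dCTP/dGTP. TTP:analog triphosphate at 1:5 or 1:1, totalling 10.0 µM; 37°, timed intervals, EDTA stop, 15% sequencing gel to score pausing.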

[8] = target: Human immunodeficiency virus type 1 reverse transcriptase (Human immunodeficiency virus 1) (UniProt Q72547); assay: Inhibition of HIV1 reverse transcriptase-mediated viral DNA synthesis at 5 uM using UA template by PAGE in presence of thymidine triphosphate; how it was run: as §2
[9] = test system: TZM; assay: Cytotoxicity against human TZM cells at 5% (w/v) after 48 hrs by XTT assay; format: cell-based
How it was run: (§3)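 Cells (TZM, GHOST, HuT-CCR5) incubated 48 h with five dilutions of compound; XTT substrate then added for a further 4–5 h, and viability read from conversion of the dye by live cells. Hydroxypropyl-β-cyclodextrin served as positive control for killing.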

[10] = Cytotoxicity against human GHOST cells at 5% (w/v) after 48 hrs by XTT assay; format: cell-based; how it was run: as §3
[11] = Cytotoxicity against human Hut/CCR5 cells at 5% (w/v) after 48 hrs by XTT assay; format: cell-based; settings: hut/ccr5, 48 h; how it was run: as §3
[12] = Inhibition of HIV1 reverse transcriptase M41L/D67N/K70R/T215Y/K219Q mutant-mediated viral DNA synthesis in human HOS-313 cells expressing HSV thymidine kinase assessed as luciferase activity treated 3 hrs before infection measured after 48 hrs by luminescence assay; format: cell-based; settings: Human immunodeficiency virus 1, HOS-313; how it was run: as §1
[13] = Inhibition of HIV1 reverse transcriptase SSGR/T215Y mutant-mediated viral DNA synthesis in human HOS-313 cells expressing HSV thymidine kinase assessed as luciferase activity treated 3 hrs before infection measured after 48 hrs by luminescence assay; format: cell-based; settings: Human immunodeficiency virus 1, HOS-313; how it was run: as §1
[14] = target: Human immunodeficiency virus type 1 reverse transcriptase (Human immunodeficiency virus 1) (UniProt Q72547); assay: Ratio of IC50 for inhibition of HIV1 wild type reverse transcriptase-mediated viral DNA synthesis in human HOS cells to IC50 for inhibition of HIV1 wild type reverse transcriptase-mediated viral DNA synthesis in human HOS-313 cells expressing HSV thymidine kinase; format: cell-based
How it was run: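 VSV-G-pseudotyped single-round HIV-1 luciferase vector (wt RT) made in 293 cells. HOS or HSV-TK-expressing HOS 313 cells, 4000/well, were pretreated 3 h with compound, infected 48 h, and luminescence read. Activity was normalized to untreated infections, and IC50 was taken from a four-parameter sigmoidal fit in each line.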

[15] = test system: HIV-1 M:B_Lai; assay: Antiviral activity against HIV1 LAI infected in human TZM cells assessed as inhibition of viral replication; format: functional, organism-based; settings: Human immunodeficiency virus 1, LAI
How it was run: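 Single-cycle inhibition assay in TZM (HeLa-derived indicator) cells infected with replication-competent wild-type HIV-1 LAI across a range of compound concentrations; IC50 reported.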

- inhibition [1]: inactive
Compound: Cc1cn([C@H]2C[C@H](O)[C@@H](COP(=O)(O)OP(=O)(O)OP(=O)(O)O)O2)c(=O)[nH]c1=O

- inhibition [1]: Active
Compound: Cc1cn([C@H]2CC[C@@H](COP(=O)(O)OP(=O)(O)OP(=O)(O)O)O2)c(=O)[nH]c1=O

Compound: Cc1cccc2c1OP(=O)(OC[C@H]1C[C@@H](n3cc(C)c(=O)[nH]c3=O)C[C@@H]1O)OC2 (some centres not stated)
- Activity [2]: Non-toxic
- Activity [3]: Non-toxic
- Activity [4]: Non-toxic

Compound: Cc1cn([C@H]2C[C@H](N=[N+]=[N-])[C@@H](CO)O2)c(=O)[nH]c1=O [ZIDOVUDINE]
- IC50 [5]: 20.1 nM
- IC50 [6]: 39.6 nM

- inhibition [1]: Active
- inhibition [7]: inactive
- inhibition [8]: Active
Compound: Cc1cn([C@@H]2C[C@H](COP(=O)(O)OP(=O)(O)OP(=O)(O)O)[C@@H](O)C2)c(=O)[nH]c1=O

Compound: CC(O)COC[C@H]1O[C@@H]2O[C@H]3[C@H](O)[C@@H](O)[C@@H](O[C@H]4[C@H](O)[C@@H](O)[C@@H](O[C@H]5[C@H](O)[C@@H](O)[C@@H](O[C@H]6[C@H](O)[C@@H](O)[C@@H](O[C@H]7[C@H](O)[C@@H](O)[C@@H](O[C@H]8[C@H](O)[C@@H](O)[C@@H](O[C@H]1[C@H](O)[C@H]2O)O[C@@H]8COCC(C)O)O[C@@H]7COCC(C)O)O[C@@H]6COCC(C)O)O[C@@H]5COCC(C)O)O[C@@H]4COCC(C)O)O[C@@H]3COCC(C)O (stereo partly drawn) [2-HYDROXYPROPYL-BETA-CYCLODEXTRIN]
- Activity [9]: > 50%
- Activity [10]: > 50%
- Activity [11]: > 50%

Compound: Cc1cn([C@@H]2C[C@H](CO)[C@@H](O)C2)c(=O)[nH]c1=O
- IC50 [5]: 1300 nM
- IC50 [12]: 870 nM
- IC50 [6]: 4600 nM
- IC50 [13]: 1000 nM
- Ratio IC50 [14]: 4
- IC50 [15]: 50 nM
- Activity [2]: Non-toxic
- Activity [3]: Non-toxic
- Activity [4]: Non-toxic
